What was measured:
Mus musculus [1] = assay: BDF1 male mice were administered with 100 mg/kg ip and percent change in iron levels was determined in Urine; format: functional; conditions: route intraperitoneal
How it was run: (§1)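 Male BDF1 mice made iron-overloaded by transfusion of washed, heat-treated (50 °C, 30 min) canine red cells. Dosing began 2 days after the last transfusion, once daily for 7 days, in distilled water or 2% Polysorbate 80 suspension. Daily group urine was collected. Pooled feces were digested in 1 N HCl (90 °C, 30 min). Liver and spleen were homogenized in saline. Iron was measured by atomic absorption and expressed as % change vs transfused controls.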

Mus musculus [2] = assay: BDF1 male mice were administered with the compound and number of survivors was determined at a dose 150 mg/kg peroral out of 10 tested; format: functional; conditions: route oral
How it was run: (§2)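 Male BDF1 mice were iron-loaded by transfusion of canine red cells. The cells were heparinised, washed twice in isotonic saline and heated at 50 °C for 30 min. Dosing started two days after the last transfusion, once daily for 7 consecutive days. Compounds were given in distilled water or as a fine aqueous suspension with Polysorbate 80 (2% final). Toxic signs were recorded daily and survivors counted per group.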

Mus musculus [3] = assay: BDF1 male mice were administered with 100 mg/kg po and percent change in iron levels was determined in Spleen; format: functional; how it was run: as §1
Mus musculus [4] = assay: BDF1 male mice were administered with the compound and number of survivors was determined at a dose 100 mg/kg intraperitoneal out of 10 tested; format: functional; how it was run: as §2
Mus musculus [5] = assay: BDF1 male mice were administered with 100 mg/kg po and percent change in iron levels was determined in Urine; format: functional; how it was run: as §1
Mus musculus [6] = assay: BDF1 male mice were administered with 100 mg/kg ip and percent change in iron levels was determined in Spleen; format: functional; conditions: route intraperitoneal; how it was run: as §1
Rattus norvegicus [7] = assay: Percent change in iron levels was determined in urine using iron overload rat model where the route of administration is Peroral; format: functional
Mus musculus [8] = assay: BDF1 male mice were administered with 100 mg/kg ip and percent change in iron levels was determined in Liver; format: functional; conditions: route intraperitoneal; how it was run: as §1
Rattus norvegicus [9] = assay: Percent change in iron levels was determined in feces using iron overload rat model where the route of administration is Peroral; format: functional
Mus musculus [10] = assay: BDF1 male mice were administered with 150 mg/kg po and percent change in iron levels was determined in Spleen; format: functional; how it was run: as §1
Mus musculus [11] = assay: BDF1 male mice were administered with the compound and number of survivors was determined at a dose 100 mg/kg peroral out of 10 tested; format: functional; conditions: route oral; how it was run: as §2
Mus musculus [12] = assay: BDF1 male mice were administered with 150 mg/kg po and percent change in iron levels was determined in Liver; format: functional; how it was run: as §1
Rattus norvegicus [13] = assay: Percent change in iron levels was determined in feces using iron overload rat model where the route of administration is Intraperitoneal; format: functional
Mus musculus [14] = assay: BDF1 male mice were administered with 100 mg/kg ip and percent change in iron levels was determined in Feces; format: functional; conditions: route intraperitoneal; how it was run: as §1
Mus musculus [15] = assay: BDF1 male mice were administered with 100 mg/kg po and percent change in iron levels was determined in Feces; format: functional; how it was run: as §1
Mus musculus [16] = assay: BDF1 male mice were administered with 100 mg/kg po and percent change in iron levels was determined in Liver; format: functional; how it was run: as §1
Mus musculus [17] = assay: BDF1 male mice were administered with 150 mg/kg po and percent change in iron levels was determined in Urine; format: functional; how it was run: as §1
Mus musculus [18] = assay: BDF1 male mice were administered with 150 mg/kg po and percent change in iron levels was determined in Feces; format: functional; how it was run: as §1
Rattus norvegicus [19] = assay: Percent change in iron levels was determined in urine using iron overload rat model where the route of administration is Intraperitoneal; format: functional
Mus musculus [20] = assay: BDF1 male mice were administered with 200 mg/kg orally and percent change in iron levels was determined in Liver; format: functional; conditions: route oral; how it was run: as §1
Mus musculus [21] = assay: BDF1 male mice were administered with the compound orally and number of survivors at a dose 25 mg/kg peroral was determined out of 10 tested; format: functional; conditions: route oral; how it was run: as §2
Mus musculus [22] = assay: BDF1 male mice were administered with the compound orally and number of survivors was determined out of 10 tested at a dose 50 mg/kg peroral; format: functional; conditions: route oral; how it was run: as §2
Mus musculus [23] = assay: BDF1 male mice were administered with 25 mg/kg orally and percent change in iron levels was determined in Urine; format: functional; conditions: route oral
How it was run: (§3)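 Hypertransfused male BDF1 mice (canine red cells, washed and heated at 50 °C for 30 min) were dosed orally for 7 days with compound in distilled water or a fine suspension with Polysorbate 80 (2% final). Daily group urine and pooled feces (1 N HCl digest, 90 °C, 30 min, triplicate) were collected, and liver and spleen were homogenized. Iron was measured by atomic absorption and reported as % change vs transfused control.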

[24] = Half life was determined titrimetrically at pH 10.5 in the absence of metal ironHalf life was determined Spectrophotometrically; format: ADME
Mus musculus [25] = assay: BDF1 male mice were administered with 100 mg/kg orally and percent change in iron levels was determined in Feces; format: functional; conditions: route oral; how it was run: as §1
Mus musculus [26] = assay: BDF1 male mice were administered with 25 mg/kg orally and percent change in iron levels was determined in Liver; format: functional; conditions: route oral; how it was run: as §3
[27] = Half life was determined titrimetrically at pH 7.5 in the presence of Cu(II) Half life was determined
Mus musculus [28] = assay: BDF1 male mice were administered with 25 mg/kg orally and percent change in iron levels was determined in Feces; format: functional; conditions: route oral; how it was run: as §3
[29] = First order rate constant was determined titrimetrically at pH 7.5 in the presence of Cu(II)
Mus musculus [30] = assay: BDF1 male mice were administered with 25 mg/kg orally and percent change in iron levels was determined in Spleen; format: functional; conditions: route oral; how it was run: as §3
[31] = Half life was determined titrimetrically at pH 7.5 in the presence of Zn(II)Half life was determined (measured in water)
[32] = Compound was evaluated for lethal dose after intraperitoneal administration using iron overload rat model; format: toxicity, organism-based; conditions: in vivo, ip
Mus musculus [33] = assay: BDF1 male mice were administered with 100 mg/kg orally and percent change in iron levels was determined in Liver; format: functional; conditions: route oral; how it was run: as §1
Mus musculus [34] = assay: BDF1 male mice were administered with 100 mg/kg orally and percent change in iron levels was determined in Urine; format: functional; conditions: route oral; how it was run: as §1
Mus musculus [35] = assay: BDF1 male mice were administered with 50 mg/kg orally and percent change in iron levels was determined in Urine; format: functional; conditions: route oral; how it was run: as §3
Mus musculus [36] = assay: BDF1 male mice were administered with 200 mg/kg orally and percent change in iron levels was determined in Urine; format: functional; conditions: route oral; how it was run: as §1
[37] = First order rate constant was determined titrimetrically at pH 7.5 in the presence of Zn(II)
Mus musculus [38] = assay: BDF1 male mice were administered with the compound orally and number of survivors was determined out of 10 tested at a dose 100 mg/kg peroral; format: functional; conditions: route oral; how it was run: as §2
[39] = Half life was determined titrimetrically at pH 7.5 in the presence of Co(II)Half life was determined (measured in water)
Mus musculus [40] = assay: BDF1 male mice were administered with 50 mg/kg orally and percent change in iron levels was determined in Spleen; format: functional; conditions: route oral; how it was run: as §3
Mus musculus [41] = assay: BDF1 male mice were administered with 200 mg/kg orally and percent change in iron levels was determined in Spleen; format: functional; conditions: route oral; how it was run: as §1
Mus musculus [42] = assay: BDF1 male mice were administered with 200 mg/kg orally and percent change in iron levels was determined in Feces; format: functional; conditions: route oral; how it was run: as §1
Mus musculus [43] = assay: BDF1 male mice were administered with 100 mg/kg orally and percent change in iron levels was determined in Spleen; format: functional; conditions: route oral; how it was run: as §1
Mus musculus [44] = assay: BDF1 male mice were administered with 50 mg/kg orally and percent change in iron levels was determined in Liver; format: functional; conditions: route oral; how it was run: as §3
Mus musculus [45] = assay: BDF1 male mice were administered with the compound orally and number of survivors was determined out of 10 tested at a dose 200 mg/kg peroral; format: functional; conditions: route oral; how it was run: as §2
[46] = First order rate constant was determined titrimetrically at pH 10.5 in the absence of metal iron; format: ADME
Mus musculus [47] = assay: BDF1 male mice were administered with 50 mg/kg orally and percent change in iron levels was determined in Feces; format: functional; conditions: route oral; how it was run: as §3
[48] = Half life was determined titrimetrically at pH 7.5 in the presence of Fe(III)Half life was determined
[49] = Half life was determined titrimetrically at pH 10.5 in the presence of Fe(III)Half life was determined (measured in water); format: ADME; conditions: pH 7.5, in the assay text read “pH 7.5” for “pH 10.5”
How it was run: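 Metal and chelator were each 5 × 10⁻⁴ M. Constant pH was held with 0.05 M NaOH. Hydrolysis rate came from base consumption, with first-order kinetics.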

[50] = First order rate constant was determined titrimetrically at pH 7.5 in the presence of Co(II)

In the case of CCCCCOC(=O)CN(CCN(CC(=O)OCCCCC)Cc1ccccc1O)Cc1ccccc1O, the Iron change (Mus musculus [1]) is reported as 117%, the No. of survivors (Mus musculus [2]) is reported as 8 and the Iron change (Mus musculus [3]) is reported as 12%. The No. of survivors (Mus musculus [4]) was 10, the Iron change (Mus musculus [5]) was 43% and the Iron change (Mus musculus [6]) was -2%. The Iron change (Rattus norvegicus [7]) was 390%, the Iron change (Mus musculus [8]) was -33% and the Iron change (Rattus norvegicus [9]) was 268%. For the same compound, the Iron change (Mus musculus [10]) was -11%, the No. of survivors (Mus musculus [11]) was 10 and the Iron change (Mus musculus [12]) was -60%. For the same compound, the Iron change (Rattus norvegicus [13]) was 114%, the Iron change (Mus musculus [14]) was 24% and the Iron change (Mus musculus [15]) was -3%. For the same compound, the Iron change (Mus musculus [16]) was -12%, the Iron change (Mus musculus [17]) was 132% and the Iron change (Mus musculus [18]) was -69%. It also gave an Iron change (Rattus norvegicus [19]) of 215%.
For COC(=O)CN(CCN(CC(=O)OC)Cc1ccccc1O)Cc1ccccc1O, the Iron change (Mus musculus [20]) was -53%, the No. of survivors (Mus musculus [21]) was 10 and the No. of survivors (Mus musculus [22]) was 10. For the same compound, the Iron change (Mus musculus [23]) was 30%, the half-life [24] was 3.57 h and the Iron change (Mus musculus [25]) was -2%. The Iron change (Mus musculus [26]) was -20%, the half-life [27] was 2.25 h and the Iron change (Mus musculus [28]) was -10%. The “10E2 k1” value [29] was 0.513 min⁻¹, the Iron change (Mus musculus [30]) was -7% and the Iron change (Rattus norvegicus [7]) was 588%. The half-life [31] was 0.318 h, the LD50 [32] was ≥ 800 mg/kg and the Iron change (Mus musculus [33]) was -42%. The Iron change (Mus musculus [34]) was 34%, the Iron change (Mus musculus [35]) was 49% and the Iron change (Rattus norvegicus [9]) was 369%. For the same compound, the Iron change (Mus musculus [36]) was 127%, the “10E2 k1” value [37] was 3.66 min⁻¹ and the No. of survivors (Mus musculus [38]) was 10. It also gave an Iron change (Rattus norvegicus [13]) of 390%, a half-life [39] of 2.72 h and an Iron change (Mus musculus [40]) of -12%. For the same compound, the Iron change (Mus musculus [41]) was -29%, the Iron change (Mus musculus [42]) was -71% and the Iron change (Mus musculus [43]) was -12%. The Iron change (Mus musculus [44]) was -27%, the No. of survivors (Mus musculus [45]) was 10 and the “10E2 k1” value [46] was 0.325 min⁻¹. The Iron change (Rattus norvegicus [19]) was 694%, the Iron change (Mus musculus [47]) was 8% and the half-life [48] was 0.328 h. For the same compound, the half-life [49] was 5.4 min and the “10E2 k1” value [50] was 0.436 min⁻¹.
